In ChEMBL document CHEMBL1152230, “Synthesis of (3,4-dimethoxyphenoxy)alkylamino acetamides as orexin-2 receptor antagonists” (Bioorg Med Chem Lett, 2008):
Calls of active or inactive are those of the source. No cut-off for these calls is given here.

Columns and labels:
[1] = molecular target: T1, Orexin receptor type 2 (Homo sapiens, UniProt O43614); test: Antagonist activity at human OX2 receptor expressed in HEK293 cells assessed as inhibition of human orexin-A-stimulated calcium release by FLIPR assay; format: functional, cell-based
T1 sequence (O43614 whole entry): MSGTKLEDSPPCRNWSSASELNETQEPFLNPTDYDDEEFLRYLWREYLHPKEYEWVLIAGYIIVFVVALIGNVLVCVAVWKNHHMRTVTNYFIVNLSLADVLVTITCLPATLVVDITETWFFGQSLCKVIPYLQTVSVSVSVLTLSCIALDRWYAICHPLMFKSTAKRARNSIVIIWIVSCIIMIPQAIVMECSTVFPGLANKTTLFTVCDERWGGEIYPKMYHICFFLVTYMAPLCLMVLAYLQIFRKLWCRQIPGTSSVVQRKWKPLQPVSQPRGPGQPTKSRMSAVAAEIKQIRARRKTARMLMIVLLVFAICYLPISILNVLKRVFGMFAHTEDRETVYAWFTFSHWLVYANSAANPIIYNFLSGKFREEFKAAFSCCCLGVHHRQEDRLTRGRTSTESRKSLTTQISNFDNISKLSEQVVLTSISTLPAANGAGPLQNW
How it was run: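 HEK293/OX2-R cells, 20,000/well, were grown 24 h at 37 °C. They were loaded with Calcium 3 no-wash dye in HBSS/20 mM HEPES pH 7.5/BSA with 2.5 mM probenecid final, for 30 min at 37 °C, then 30-90 min at room temperature. FLIPR fluorescence was read for 125 s.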

[2] = molecular target: T2, Orexin receptor type 2 (Homo sapiens) (UniProt O43614); test: Agonist activity at human OX2 receptor expressed in HEK293 cells assessed as effect on human orexin-A-stimulated calcium release by FLIPR assay; format: functional, cell-based
T2 sequence (whole entry): T1 sequence (O43614 whole entry)

Compound | IC50 ([1]; read-out: pIC50 (converted)) [nM] | Activity [2] | IC50 ([1]; read-out: IC50) [nM]
COc1ccc(OCCCN(CC(=O)NCc2ccccc2)Cc2cccs2)cc1OC | 132 | inactive | 
COc1ccc(OCCCN(CC(=O)NCc2ccccc2)Cc2ccccc2)cc1OC | 51.3 | inactive | 
COc1ccc(OCCN(CC(=O)NCC(C)C)Cc2cccs2)cc1OC | 324 | inactive | 
COc1ccc(OCCN(CC(=O)NCc2ccccc2)Cc2cccs2)cc1OC | 110 | inactive | 
COc1ccc(OCCN(CC(=O)NCc2ccccc2Cl)Cc2cccs2)cc1OC | 195 | inactive | 
COc1ccc(OCCN(CC(=O)NCc2ccccc2Cl)Cc2ccccc2)cc1OC | 151 | inactive | 
COc1ccc(OCCN(CC(=O)NCC(C)C)Cc2ccccc2)cc1OC | 302 | inactive | 
COc1ccc(OCCN(CC(=O)NCc2ccccc2Cl)Cc2ccc(F)c(F)c2)cc1OC | 81.3 | inactive | 
COc1ccc(OCCN(CC(=O)NCc2ccccc2)Cc2ccc(F)c(F)c2)cc1OC | 18.6 | inactive | < 30
COc1ccc(OCCN(CC(=O)NCC(C)C)Cc2ccc(F)c(F)c2)cc1OC | 229 | inactive | 
COc1ccc(OCCN(CC(=O)NCc2ccccc2)Cc2ccccc2)cc1OC | 25.1 | inactive | < 30
COc1ccc(OCCCN(CC(=O)NCc2ccccc2)Cc2ccc(F)c(F)c2)cc1OC | 107 | inactive | 
COc1ccc(OCCN(CC(=O)NCC(C)C)Cc2ccc(F)cc2)cc1OC | 562 | inactive | 
COc1ccc(OCCN(CC(=O)NCc2ccccc2Cl)Cc2ccc(F)cc2)cc1OC | 138 | inactive | 
COc1ccc(OCCN(CC(=O)NCc2ccccc2)Cc2ccc(F)cc2)cc1OC | 19.5 | inactive | < 30
